Measurements as given in ChEMBL document CHEMBL4406884, “An anthrone-based Kv7.2/7.3 channel blocker with improved properties for the investigation of psychiatric and neurodegenerative disorders” (Bioorg Med Chem Lett, 2019).
pIC50, pKi: −log10 of the molar value. Converted amounts (≈) assume the structure as drawn.

How the values were obtained:
[1] = target: Voltage-gated potassium channel, KQT; KCNQ2(Kv7.2)/KCNQ3(Kv7.3) (Homo sapiens) (UniProt O43526+O43525); test: Inhibition of Kv7.2/7.3 in human tsA201 cells assessed as effect on channel currents at -60 mV holding potential at 1.5 uM by whole cell patch clamp assay relative to control; assay type: cell-based
[2] = target: Potassium voltage-gated channel subfamily KQT member 2 (Homo sapiens, UniProt O43526); test: Inhibition of Kv7.2 in human HEK293 cells incubated for 1 hr by thallium flux assay; assay type: cell-based
Chain of Potassium voltage-gated channel subfamily KQT member 2 (O43526 whole entry): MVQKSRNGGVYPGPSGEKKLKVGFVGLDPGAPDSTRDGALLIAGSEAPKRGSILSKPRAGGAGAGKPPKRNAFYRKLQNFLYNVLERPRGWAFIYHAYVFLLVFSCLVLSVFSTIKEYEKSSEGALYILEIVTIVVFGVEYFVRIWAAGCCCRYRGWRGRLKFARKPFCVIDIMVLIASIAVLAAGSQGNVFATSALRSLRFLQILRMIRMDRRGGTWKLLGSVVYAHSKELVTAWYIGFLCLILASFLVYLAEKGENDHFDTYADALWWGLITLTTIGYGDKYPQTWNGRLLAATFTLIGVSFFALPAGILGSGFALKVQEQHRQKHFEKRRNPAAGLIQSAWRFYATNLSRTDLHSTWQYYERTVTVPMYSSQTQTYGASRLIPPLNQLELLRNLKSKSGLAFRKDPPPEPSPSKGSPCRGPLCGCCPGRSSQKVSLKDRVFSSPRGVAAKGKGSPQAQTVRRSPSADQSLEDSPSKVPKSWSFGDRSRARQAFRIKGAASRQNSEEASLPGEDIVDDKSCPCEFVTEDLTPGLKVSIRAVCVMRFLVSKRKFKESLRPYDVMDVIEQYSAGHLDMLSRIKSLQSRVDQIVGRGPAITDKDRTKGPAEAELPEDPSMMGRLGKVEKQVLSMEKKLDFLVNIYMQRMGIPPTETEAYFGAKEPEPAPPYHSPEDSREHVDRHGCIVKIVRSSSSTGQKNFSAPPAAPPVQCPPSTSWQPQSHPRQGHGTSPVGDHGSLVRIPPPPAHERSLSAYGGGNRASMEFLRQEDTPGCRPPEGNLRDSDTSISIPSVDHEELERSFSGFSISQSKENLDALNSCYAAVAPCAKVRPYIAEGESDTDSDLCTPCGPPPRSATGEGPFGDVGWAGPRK
In short: (§1)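 HEK-293 cells stably expressing KCNQ2 or hERG were plated overnight, then loaded with Thallos AM dye for 1 h at 22 °C. Compounds (10-point, 3-fold dilutions) were added for 5 min, then Tl₂SO₄/K-gluconate stimulus, read at 1 Hz. F/F0 was vehicle-subtracted and initial slopes fit to a four-parameter logistic. Triplicate wells; mean of three independent experiments.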

[3] = Kinetic solubility in […] % DMSO/water at 3.2 uM to 100 uM incubated for 18 hrs by spectrometry; assay type: physicochemical; conditions: for solubility kinetic at 18 h: […] DMSO/water, read-out: Kinetic_solubility
CYP3A4 [4] = target: T1, CYP3A4 (Homo sapiens, UniProt P08684); test: Inhibition of CYP3A4 (unknown origin) at 50 uM using DBOMF as substrate measured for each min for 6 mins by fluorescence based assay relative to control; assay type: ADME; conditions: probe DBOMF
T1 sequence (P08684 whole entry): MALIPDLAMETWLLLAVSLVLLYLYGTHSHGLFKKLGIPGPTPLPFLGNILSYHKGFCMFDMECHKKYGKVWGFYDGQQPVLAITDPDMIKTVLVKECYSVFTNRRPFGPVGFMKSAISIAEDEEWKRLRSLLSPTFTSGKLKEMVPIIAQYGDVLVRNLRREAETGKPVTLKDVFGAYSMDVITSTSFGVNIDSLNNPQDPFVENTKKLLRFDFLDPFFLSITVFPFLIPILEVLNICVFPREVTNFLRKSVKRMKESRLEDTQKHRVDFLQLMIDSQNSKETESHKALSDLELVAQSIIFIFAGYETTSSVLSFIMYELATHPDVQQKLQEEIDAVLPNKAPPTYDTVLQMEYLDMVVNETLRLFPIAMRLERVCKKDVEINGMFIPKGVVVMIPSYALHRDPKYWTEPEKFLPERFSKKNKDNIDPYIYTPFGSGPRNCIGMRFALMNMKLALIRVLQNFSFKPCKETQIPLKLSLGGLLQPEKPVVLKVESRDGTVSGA

[5] = Metabolic stability in human liver microsomes assessed as percent remaining […] incubated for 1 hr by LC/MS analysis; assay type: ADME, Microsome
In short: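 Compound at 10 μM final (from 1 mM DMSO stock) pre-incubated 5 min at 37 °C with NADPH regenerating system in phosphate buffer pH 7.4. Started with human liver microsomes (0.5 mg/mL protein). After 1 h, triplicate aliquots quenched in cold acetonitrile with internal standard. Percent remaining by LC-MS/MS peak-area ratio to internal standard.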

[6] = Stability in 1:1 MeCN:0.2N aq. HCl assessed as percent remaining at 0.3 mM and 60 degC incubated for 24 hrs by LC/MS analysis; assay type: physicochemical; conditions: for remaining at 24 h, 300 µM: 1:1 MeCN:0.2N aq; call rule not given here. HCl, read-out: Stability
In short: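 Compound in 1:1 CH3CN/0.2 N aqueous HCl with furan-2-carboxylic acid (1 eq) as internal standard, heated at 60 °C. Analysed by LC-MS at set time points. Degradation from UV peak area at 254 nm relative to the internal standard.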

HepG2 = test: Cytotoxicity against human HepG2 cells assessed as reduction in cell viability incubated for 18 hrs by celltiter-glo assay; conditions: hepg2, 18 h
HEK293 = test: Cytotoxicity against human HEK293 cells assessed as reduction in cell viability incubated for 18 hrs by celltiter-glo assay; conditions: hek293, 18 h
[7] = target: T2, Alpha-1A adrenergic receptor (Homo sapiens, UniProt P35348); test: Inhibition of alpha1A adrenergic receptor (unknown origin)
T2 sequence (P35348 whole entry): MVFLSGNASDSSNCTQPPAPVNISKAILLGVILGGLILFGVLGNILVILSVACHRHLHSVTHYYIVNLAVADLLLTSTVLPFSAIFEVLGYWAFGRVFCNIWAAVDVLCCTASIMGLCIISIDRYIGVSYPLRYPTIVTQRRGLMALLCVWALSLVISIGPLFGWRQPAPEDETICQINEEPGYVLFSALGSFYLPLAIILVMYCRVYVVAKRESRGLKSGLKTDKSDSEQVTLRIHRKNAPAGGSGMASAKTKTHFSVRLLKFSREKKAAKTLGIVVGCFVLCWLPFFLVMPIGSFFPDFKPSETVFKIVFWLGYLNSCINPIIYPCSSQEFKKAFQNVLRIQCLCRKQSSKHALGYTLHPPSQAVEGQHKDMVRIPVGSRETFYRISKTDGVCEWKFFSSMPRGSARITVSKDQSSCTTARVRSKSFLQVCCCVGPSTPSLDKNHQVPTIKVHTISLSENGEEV

[8] = target: T3, Alpha-1A adrenergic receptor (Homo sapiens) (UniProt P35348); test: Binding affinity to alpha1A adrenergic receptor (unknown origin) at 10 uM relative to control
T3 sequence (whole entry): T2 sequence (P35348 whole entry)

[9] = target: Adrenergic receptor alpha-1 (Homo sapiens) (UniProt P35348+P25100+P35368); test: Binding affinity to alpha1 adrenergic receptor (unknown origin) at 10 uM relative to control; assay type: protein assay
Chain of Adrenergic receptor alpha-1 (Homo sapiens) (P25100 whole entry, looked up, one chain of several): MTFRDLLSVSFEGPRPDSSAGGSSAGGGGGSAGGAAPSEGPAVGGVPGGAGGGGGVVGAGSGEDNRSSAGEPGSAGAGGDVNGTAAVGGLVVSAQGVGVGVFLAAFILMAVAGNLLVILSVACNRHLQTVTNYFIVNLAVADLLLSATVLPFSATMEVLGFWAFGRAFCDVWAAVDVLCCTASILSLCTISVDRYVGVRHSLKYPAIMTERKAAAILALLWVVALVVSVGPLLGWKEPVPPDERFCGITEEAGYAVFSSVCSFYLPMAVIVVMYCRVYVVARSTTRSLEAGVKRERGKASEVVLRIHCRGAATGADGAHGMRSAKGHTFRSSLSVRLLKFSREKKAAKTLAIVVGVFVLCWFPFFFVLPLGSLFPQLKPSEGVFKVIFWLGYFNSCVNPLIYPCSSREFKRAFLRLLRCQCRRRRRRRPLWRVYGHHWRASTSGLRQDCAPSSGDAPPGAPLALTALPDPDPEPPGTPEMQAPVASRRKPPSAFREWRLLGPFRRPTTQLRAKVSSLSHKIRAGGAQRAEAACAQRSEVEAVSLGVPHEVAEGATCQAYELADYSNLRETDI
Chain of Adrenergic receptor alpha-1 (Homo sapiens) (P35368 whole entry, looked up, one chain of several): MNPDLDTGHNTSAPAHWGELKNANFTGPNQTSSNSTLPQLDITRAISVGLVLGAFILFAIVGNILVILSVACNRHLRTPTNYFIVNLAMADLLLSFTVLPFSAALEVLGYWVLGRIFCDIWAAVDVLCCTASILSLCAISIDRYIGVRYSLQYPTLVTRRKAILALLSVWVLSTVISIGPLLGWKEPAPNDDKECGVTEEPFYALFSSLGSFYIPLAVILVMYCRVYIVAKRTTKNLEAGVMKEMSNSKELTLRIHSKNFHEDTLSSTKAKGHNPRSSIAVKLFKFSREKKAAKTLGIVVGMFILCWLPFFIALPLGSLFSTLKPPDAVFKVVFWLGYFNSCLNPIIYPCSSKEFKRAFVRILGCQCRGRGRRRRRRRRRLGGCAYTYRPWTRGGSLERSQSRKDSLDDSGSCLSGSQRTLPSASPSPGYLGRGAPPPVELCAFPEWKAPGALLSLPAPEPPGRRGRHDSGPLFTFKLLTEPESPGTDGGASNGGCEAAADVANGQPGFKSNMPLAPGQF

CYP3A4 [10] = target: T1, CYP3A4; test: Inhibition of CYP3A4 (unknown origin) at 10 uM using DBOMF as substrate measured for each min for 6 mins by fluorescence based assay relative to control; assay type: ADME; conditions: probe DBOMF
In short: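 Vivid CYP3A4 Green assay in PBS pH 7.2 with NADP+ regeneration system. Final levels: 5 nM CYP3A4, 2 μM DBOMF substrate, 100 μM NADP+, 10 μM compound. Fluorescence (ex 490/em 520 nm) read every minute for 6 min, four wells per compound.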

[11] = target: Voltage-gated inwardly rectifying potassium channel KCNH2 (Homo sapiens, UniProt Q12809); test: Inhibition of ERG in human HEK293 cells incubated for 1 hr by thallium flux assay; assay type: cell-based; in short: as §1
Chain of Voltage-gated inwardly rectifying potassium channel KCNH2 (Q12809 whole entry): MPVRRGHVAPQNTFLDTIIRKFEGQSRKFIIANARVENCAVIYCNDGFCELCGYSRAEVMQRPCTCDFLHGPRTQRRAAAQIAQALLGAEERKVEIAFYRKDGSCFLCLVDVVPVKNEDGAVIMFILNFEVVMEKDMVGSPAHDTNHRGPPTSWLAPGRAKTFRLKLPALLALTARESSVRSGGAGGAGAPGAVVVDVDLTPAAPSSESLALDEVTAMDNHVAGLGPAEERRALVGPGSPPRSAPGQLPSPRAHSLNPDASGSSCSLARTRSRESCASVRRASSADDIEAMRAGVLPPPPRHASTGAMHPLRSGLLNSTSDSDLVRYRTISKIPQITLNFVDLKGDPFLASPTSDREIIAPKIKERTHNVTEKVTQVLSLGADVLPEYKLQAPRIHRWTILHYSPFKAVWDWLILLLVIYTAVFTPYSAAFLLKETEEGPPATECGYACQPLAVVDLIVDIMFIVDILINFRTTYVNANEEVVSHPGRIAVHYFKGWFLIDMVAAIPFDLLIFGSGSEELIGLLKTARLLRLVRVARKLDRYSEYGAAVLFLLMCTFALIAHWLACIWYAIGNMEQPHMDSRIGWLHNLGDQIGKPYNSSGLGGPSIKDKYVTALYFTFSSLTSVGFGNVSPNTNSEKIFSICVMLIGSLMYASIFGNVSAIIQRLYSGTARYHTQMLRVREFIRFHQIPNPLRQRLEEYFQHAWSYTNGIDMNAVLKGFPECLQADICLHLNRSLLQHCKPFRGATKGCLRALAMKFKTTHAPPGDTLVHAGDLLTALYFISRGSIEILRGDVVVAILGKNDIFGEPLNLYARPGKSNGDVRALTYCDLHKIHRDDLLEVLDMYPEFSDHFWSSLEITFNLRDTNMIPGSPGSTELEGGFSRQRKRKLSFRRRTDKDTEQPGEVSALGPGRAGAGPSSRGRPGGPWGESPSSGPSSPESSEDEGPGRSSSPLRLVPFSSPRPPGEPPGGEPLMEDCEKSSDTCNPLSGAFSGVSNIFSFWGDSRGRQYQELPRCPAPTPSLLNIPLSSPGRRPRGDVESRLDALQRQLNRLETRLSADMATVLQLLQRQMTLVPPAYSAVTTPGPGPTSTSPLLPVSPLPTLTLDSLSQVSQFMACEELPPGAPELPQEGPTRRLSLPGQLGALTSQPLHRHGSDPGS

D(3) dopamine receptor [12] = target: T4, D(3) dopamine receptor (Homo sapiens, UniProt P35462); test: Inhibition of D3 receptor (unknown origin)
T4 sequence (P35462 whole entry): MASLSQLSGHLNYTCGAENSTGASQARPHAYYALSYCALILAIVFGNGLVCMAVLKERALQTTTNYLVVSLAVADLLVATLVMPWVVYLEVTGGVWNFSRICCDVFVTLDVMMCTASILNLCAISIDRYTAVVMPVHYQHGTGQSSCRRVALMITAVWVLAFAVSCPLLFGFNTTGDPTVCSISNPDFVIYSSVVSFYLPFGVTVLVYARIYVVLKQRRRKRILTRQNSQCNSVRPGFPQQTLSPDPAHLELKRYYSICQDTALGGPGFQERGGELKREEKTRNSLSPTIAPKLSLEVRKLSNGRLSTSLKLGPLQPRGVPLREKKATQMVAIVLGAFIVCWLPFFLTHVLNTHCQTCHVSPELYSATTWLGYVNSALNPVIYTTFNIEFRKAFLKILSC

D(3) dopamine receptor [13] = target: T4, D(3) dopamine receptor; test: Binding affinity to D3 receptor (unknown origin) at 10 uM relative to control

Row | Structure (SMILES) | inhibition [1] [%] | pIC50 [2] | solubility kinetic at 18 h [3] [µM] | inhibition at 0.1 h, 50 µM (CYP3A4 [4]) [%] | Stability [5] [%] | Stability ([6]; buffer, 24 h, 300 µM) [%] | CC50 (HepG2) [µM] | CC50 (HEK293) [µM] | pKi [7] | Activity [8] [%] | Activity [9] [%] | inhibition at 0.1 h, 10 µM (CYP3A4 [10]) [%] | remaining at 24 h, 300 µM [6] [%] | IC50 [11] | Kinetic_solubility ([3]; buffer, 18 h, 3.2 µM) [µM] | pKi (D(3) dopamine receptor [12]) | Activity (D(3) dopamine receptor [13]) [%]
1 | O=C1c2ccccc2C(Cc2ccncc2)(Cc2ccncc2)c2ccccc21 | 81 | 7.26 | 27 (≈ 10.2 µg/mL) | – | – | – | – | – | – | – | – | – | – | – | – | – | –
2 | O=C1c2ccccc2C(Cc2ccnc(F)c2)(Cc2ccnc(F)c2)c2ccccc21 | 31 | 7.32 | 27 (≈ 11.1 µg/mL) | 82 | 97 | 83 | 132 | 77 | 5.51 to 5.96 | > 30 | > 30 | 79 | – | – | – | – | –
3 | O=C1c2ccccc2C(Cc2c(F)cncc2F)(Cc2c(F)cncc2F)c2ccccc21 | 65 | 6.70 | – | 97 | – | – | – | – | – | – | – | – | > 99 | – | – | – | –
4 | Cc1cc(CC2(Cc3ccnc(C)c3)c3ccccc3C(=O)c3ccccc32)ccn1 | 33 | 6.27 | – | 92 | – | – | – | – | – | – | – | – | – | Not Active | – | – | –
5 | O=C1c2ccccc2C(Cc2ccnnc2)(Cc2c(F)cncc2F)c2ccccc21 | 73 | 6.80 | – | – | 84 | – | > 150 | > 150 | – | – | > 30 | 90 | > 99 | – | 27 | < 5.00 | > 30
6 | O=C1c2ccccc2C(Cc2ccnnc2)(Cc2ccnnc2)c2ccccc21 | 12 | 5.00 | – | 28 | – | – | – | – | – | – | – | – | – | Not Active | – | – | –
7 | O=C1c2ccccc2C(Cc2ccnc(C(F)(F)F)c2)(Cc2ccnc(C(F)(F)F)c2)c2ccccc21 | 6 | 5.25 | – | 95 | – | – | – | – | – | – | – | – | – | Not Active | – | – | –
